In ChEMBL document CHEMBL1132570, “Synthesis of cytotoxic indenoisoquinoline topoisomerase I poisons” (1999):

Key:
SF-539 [1] = test: Compound was tested for its cytotoxicity against CNS SF-539 Human cancer cell line; assay type: functional
Outline: (§1)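 GI50 = concentration giving 50% growth inhibition, from a screen of about 55 human cancer cell lines over a 10^-8 to 10^-4 M test range. Values come from two determinations where a population standard deviation is shown, otherwise from single determinations.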

DU-145 = test: Cytotoxicity against prostate DU-145 human cancer cell line.; assay type: functional; outline: as §1
[2] = biological target: T1, DNA topoisomerase 1 (Homo sapiens) (UniProt P11387); test: The activity was examined against DNA topoisomerase I mediated DNA cleavage using 3''-End-labelled 161 BP plasmid DNA. +/- less than 20% of the activity 0f 1 uM camptothecin
T1 sequence (whole entry): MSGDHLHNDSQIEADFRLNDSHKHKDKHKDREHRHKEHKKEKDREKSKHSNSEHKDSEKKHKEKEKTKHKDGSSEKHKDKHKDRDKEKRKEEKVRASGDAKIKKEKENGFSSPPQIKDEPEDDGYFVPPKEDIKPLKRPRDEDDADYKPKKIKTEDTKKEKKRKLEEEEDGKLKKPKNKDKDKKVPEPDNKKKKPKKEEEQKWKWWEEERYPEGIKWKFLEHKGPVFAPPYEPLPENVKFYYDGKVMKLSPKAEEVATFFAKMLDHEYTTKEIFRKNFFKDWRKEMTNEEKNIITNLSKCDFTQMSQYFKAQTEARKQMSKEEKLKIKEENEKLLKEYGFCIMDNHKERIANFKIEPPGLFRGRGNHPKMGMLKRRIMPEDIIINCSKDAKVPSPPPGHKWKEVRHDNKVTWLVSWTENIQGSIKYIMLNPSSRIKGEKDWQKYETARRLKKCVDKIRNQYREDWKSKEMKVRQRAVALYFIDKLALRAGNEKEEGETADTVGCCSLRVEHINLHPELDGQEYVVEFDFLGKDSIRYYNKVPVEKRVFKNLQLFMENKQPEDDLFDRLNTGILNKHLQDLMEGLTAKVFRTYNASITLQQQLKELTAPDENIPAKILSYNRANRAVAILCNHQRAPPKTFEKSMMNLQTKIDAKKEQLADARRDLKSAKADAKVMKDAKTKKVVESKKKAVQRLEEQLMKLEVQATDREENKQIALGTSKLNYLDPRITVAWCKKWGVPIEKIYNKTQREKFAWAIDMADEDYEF
Outline: (§2)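 A 161 bp PvuII–HindIII fragment of pBluescript SK(–) was 3'-end-labeled at the HindIII site with [α-32P]dCTP by Klenow fill-in. About 50 000 dpm per reaction was incubated with top1 and drug (0.1–300 μM) at 30 °C for 30 min, then stopped with 0.5% SDS (final). Products were run on 16% polyacrylamide/7 M urea gels at 51 °C and imaged by phosphorimager.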

HOP-62 = test: Cytotoxicity against lung HOP-62 human cancer cell line.; assay type: functional; outline: as §1
HCT-116 = test: Cytotoxicity against colon HCT116 human cancer cell line.; assay type: functional; outline: as §1
MDA-MB-435 [3] = test: In vitro cytotoxicity against MDA-MB-435 (Human breast cancer) cell line.; assay type: functional; outline: as §1
OVCAR-3 = test: Cytotoxicity against ovarian OVCAR-3 human cancer cell line.; assay type: functional; outline: as §1
SN12C = test: In vitro cytotoxicity against SN12C (Human renal cancer) cell line.; assay type: functional; outline: as §1
UACC-62 = test: In vitro cytotoxicity against UACC-62 (Human melanoma) cell line.; assay type: functional; outline: as §1
[4] = biological target: T1, DNA topoisomerase 1 (Homo sapiens); test: The activity was examined against DNA topoisomerase I mediated DNA cleavage using 3'-End-labelled 161 BP plasmid DNA; 0 indicates inactive; outline: as §2
[5] = biological target: T1, DNA topoisomerase 1 (Homo sapiens); test: The activity was examined against DNA topoisomerase I mediated DNA cleavage using 3'-End-labelled 161 BP plasmid DNA. 0 indicates inactive; outline: as §2
SF-539 [6] = test: Compound was tested for its cytotoxicity against CNS SF-539 cell line; assay type: functional; settings: Homo sapiens; outline: as §1
MDA-MB-435 [7] = test: Compound was tested for its cytotoxicity against breast MDA-MB-435 Human cancer cell line; assay type: functional; outline: as §1
[8] = biological target: T1, DNA topoisomerase 1 (Homo sapiens); test: The activity was examined against DNA topoisomerase I mediated DNA cleavage using 3''-End-labelled 161 BP plasmid DNA. +/- indicates less than 20% of the activity of 1 uM camptothecin; outline: as §2
[9] = biological target: T1, DNA topoisomerase 1 (Homo sapiens); test: The activity was examined against DNA topoisomerase I mediated DNA cleavage using 3''-End-labelled 161 BP plasmid DNA.+/- indicates less than 20% of the activity of 1 uM camptothecin; outline: as §2
[10] = biological target: T1, DNA topoisomerase 1 (Homo sapiens); test: The activity was examined against DNA topoisomerase I mediated DNA cleavage using 3''-End-labelled 161 BP plasmid DNA. + indicates between 20 and 50% of the activity of 1 uM camptothecin; outline: as §2
[11] = biological target: T1, DNA topoisomerase 1 (Homo sapiens); test: The activity was examined against DNA topoisomerase I mediated DNA cleavage using 3''-End-labelled 161 BP plasmid DNA; +/- less than 20% of the activity of 1 uM camptothecin; outline: as §2

Row | SMILES | GI50 (SF-539 [1]) | GI50 (DU-145) | Top1 cleavage activity [2] | GI50 (HOP-62) | GI50 (HCT-116) | GI50 (MDA-MB-435 [3]) | GI50 (OVCAR-3) | GI50 (SN12C) | GI50 (UACC-62) | Top1 cleavage activity [4] | Top1 cleavage activity [5] | GI50 (SF-539 [6]) | GI50 (MDA-MB-435 [7]) | Top1 cleavage activity [8] | Top1 cleavage activity [9] | Top1 cleavage activity [10] | Top1 cleavage activity [11]
1 | CCn1c2c(c3cc(OC)c(OC)cc3c1=O)C(=O)c1cc3c(cc1-2)OCO3 | 2 µM | 2.3 µM | +/- | 2.2 µM | 2.6 µM | 2.6 µM | 3 µM | 3.6 µM | 2.1 µM |  |  |  |  |  |  |  | 
2 | COc1ccc(-n2c3c(c4cc(OC)c(OC)cc4c2=O)C(=O)c2cc4c(cc2-3)OCO4)cc1 | > 100 µM | 76 µM |  | 20 µM | > 100 µM | > 100 µM | > 100 µM | > 100 µM | > 100 µM | 0 |  |  |  |  |  |  | 
3 | COC(=O)Cn1c2c(c3ccccc3c1=O)C(=O)c1ccccc1-2 | > 100 µM | > 100 µM |  |  |  | > 100 µM | > 100 µM | > 100 µM | > 100 µM |  | 0 |  |  |  |  |  | 
4 | O=C1c2ccccc2-c2c1c1ccccc1c(=O)n2C1CC1 |  | > 100 µM |  | 61 µM | > 100 µM |  | > 100 µM | > 100 µM | 84 µM |  | 0 | > 100 µM | > 100 µM |  |  |  | 
5 | COc1cc2c(cc1OC)[C@H]1C(=O)c3cc4c(cc3[C@H]1N(C)C2=O)OCO4 | 3.1 µM | 4.1 µM |  | 9.4 µM | 2 µM | 17 µM | 6.7 µM | 2.1 µM | 0.42 µM |  |  |  |  | +/- |  |  | 
6 | CCN1C(=O)c2cc(OC)c(OC)cc2[C@@H]2[C@H]1c1cc3c(cc1[C@@H]2O)OCO3 | > 100 µM | > 100 µM |  | > 100 µM | > 100 µM | > 100 µM | > 100 µM | > 100 µM |  |  | 0 |  |  |  |  |  | 
7 | CCCn1c2c(c3ccccc3c1=O)C(=O)c1ccccc1-2 |  |  |  |  |  |  |  |  |  |  | 0 |  |  |  |  |  | 
8 | CCN1C(=O)c2cc(OC)c(OC)cc2[C@H]2C(=O)c3cc4c(cc3[C@H]21)OCO4 |  | 0.42 µM |  | 0.29 µM | 0.29 µM | 0.45 µM | 0.44 µM |  | 0.18 µM |  |  |  |  |  | +/- |  | 
9 | O=C1c2ccccc2-c2oc(=O)c3ccccc3c21 | > 100 µM | > 100 µM |  | > 100 µM | > 100 µM | > 100 µM | > 100 µM | > 100 µM | > 100 µM |  | 0 |  |  |  |  |  | 
10 | COc1cc2c3c(n(CCCCO)c(=O)c2cc1OC)-c1cc2c(cc1C3=O)OCO2 |  | 0.36 µM |  | 0.7 µM | 1.4 µM | 10 µM | 3.7 µM |  | 0.99 µM |  |  |  |  |  |  | 20-50% of the activity of 1 uM camptothecin | 
11 | CCn1c2c(c3ccccc3c1=O)C(=O)c1ccccc1-2 |  |  |  |  |  |  |  |  |  |  | 0 |  |  |  |  |  | 
12 | O=C1c2ccccc2-c2c1c1ccccc1c(=O)n2CCCCCO |  | 3.4 µM |  | 4.4 µM | 3.9 µM | 41 µM | 93 µM |  | 14.3 µM |  |  |  |  |  |  | 20-50% of the activity of 1 uM camptothecin | 
13 | COc1cc2c3c(n(Cc4ccccc4)c(=O)c2cc1OC)-c1cc2c(cc1C3=O)OCO2 |  | 4 µM |  | 12 µM | > 100 µM | > 100 µM | > 100 µM |  | 50 µM |  |  |  |  |  |  |  | +/-
